Calls of active or inactive are those of the source. The calls are words filed in the database; no cut-off is given here.
Assays:
A549 [1] = experiment: Cell cycle arrest in human A549 cells assessed as accumulation at S phase at 1 uM after by propidium iodide staining-based fluorescence analysis (reference value: 2.74%); assay type: functional
A549 [2] = experiment: Cell cycle arrest in human A549 cells assessed as accumulation at G0/G1 phase at 1 uM after by propidium iodide staining-based fluorescence analysis (reference value: 83.43%); assay type: functional
MCF7 = experiment: Anticancer activity against human MCF7 cells after 48 hrs by MTT assay; assay type: functional, cell-based; settings: MCF7, 48 h
Summary of the method: (§1)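 MTT assay. Cells seeded at 1 × 10⁴/well in DMEM with 10% FBS and held 24 h at 37 °C in CO₂. Compounds were diluted in culture medium and added alongside vehicle controls, then incubated 48 h. MTT (5 mg/ml stock) was added for 4 h. Supernatant was removed, formazan dissolved in DMSO, and absorbance read at 540 nm.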

A549 [3] = experiment: Cell cycle arrest in human A549 cells assessed as accumulation at S phase at 5 uM after by propidium iodide staining-based fluorescence analysis (reference value: 2.74%); assay type: functional
A549 [4] = experiment: Anticancer activity against human A549 cells after 48 hrs by MTT assay; assay type: functional, cell-based; settings: A549, 48 h; summary of the method: as §1
ACHN = experiment: Anticancer activity against human ACHN cells after 48 hrs by MTT assay; assay type: functional, cell-based; summary of the method: as §1
A549 [5] = experiment: Cell cycle arrest in human A549 cells assessed as accumulation at G2/M phase at 5 uM after by propidium iodide staining-based fluorescence analysis (reference value: 9.27%); assay type: functional
A-375 = experiment: Anticancer activity against human A375 cells after 48 hrs by MTT assay; assay type: functional, cell-based; settings: A-375, 48 h; summary of the method: as §1
A549 [6] = experiment: Induction of apoptosis in human A549 cells assessed as nuclear fragmentation at 2 uM after 24 hrs by Hoechst staining-based fluorescent microscopic analysis; assay type: functional, cell-based
Summary of the method: (§2)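 A-549 cells (10,000) were grown on 18-mm coverslips for 24 h, given fresh medium, then treated 24 h. Vehicle control was 0.001% DMSO. Hoechst 33258 was added to medium at […]. Apoptotic cells were quantified manually by field counts scoring cytoplasmic condensation, apoptotic bodies, nuclear fragmentation and relative fluorescence.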

A549 [7] = experiment: Induction of apoptosis in human A549 cells assessed as caspase 3 activation using Ac-DEVD as substrate at 2 uM after 48 hrs by fluorometric analysis relative to control; assay type: functional
Summary of the method: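 A-549 cells were seeded at 2.5 × 10⁵/well and treated. Cells were scraped into PBS, pelleted, lysed on ice 20–30 min, and cleared at 13,200 rpm. Lysate was mixed with 2X assay buffer and Ac-DEVD-AFC substrate and reacted 1 h. AFC fluorescence (ex 400, em 505 nm) was read every 5 min, expressed as fold over control. Mean of two experiments in triplicate.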

HT-29 = experiment: Anticancer activity against human HT-29 cells after 48 hrs by MTT assay; assay type: functional, cell-based; settings: HT-29, 48 h; summary of the method: as §1
A549 [8] = experiment: Induction of apoptosis in human A549 cells assessed as cytoplasmic condensation at 2 uM after 24 hrs by Hoechst staining-based fluorescent microscopic analysis; assay type: functional, cell-based; summary of the method: as §2
A549 [9] = experiment: Cell cycle arrest in human A549 cells assessed as accumulation at G0/G1 phase at 5 uM after by propidium iodide staining-based fluorescence analysis (reference value: 83.43%); assay type: functional
A549 [10] = experiment: Cell cycle arrest in human A549 cells assessed as accumulation at subG1 phase at 5 uM after by propidium iodide staining-based fluorescence analysis (reference value: 2.74%); assay type: functional
A549 [11] = experiment: Induction of apoptosis in human A549 cells assessed as nuclear fragmentation at 5 uM after 24 hrs by Hoechst staining-based fluorescent microscopic analysis; assay type: functional, cell-based; summary of the method: as §2
A549 [12] = experiment: Induction of apoptosis in human A549 cells assessed as cytoplasmic condensation at 5 uM after 24 hrs by Hoechst staining-based fluorescent microscopic analysis; assay type: functional, cell-based; summary of the method: as §2
A549 [13] = experiment: Induction of apoptosis in human A549 cells assessed as presence of apoptotic bodies at 5 uM after 24 hrs by Hoechst staining-based fluorescent microscopic analysis; assay type: functional, cell-based; summary of the method: as §2
A549 [14] = experiment: Induction of apoptosis in human A549 cells assessed as induction of DNA fragmentation at 5 uM after 48 hrs by agarose gel electrophoresis; assay type: functional, cell-based
Summary of the method: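 A-549 cells (1 × 10⁶, six-well plates) were treated 48 h after 24 h attachment. Cells were pelleted, PBS-washed and lysed. Supernatant was treated with 10% SDS and RNase-A for 2 h at 56 °C, then proteinase K for 2 h at 37 °C. DNA was precipitated with ammonium acetate and ice-cold ethanol at −80 °C, pelleted, washed with 80% ethanol, and run for ladder pattern against a 50 bp marker.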

A549 [15] = experiment: Cell cycle arrest in human A549 cells assessed as accumulation at G2/M phase at 1 uM after by propidium iodide staining-based fluorescence analysis (reference value: 9.27%); assay type: functional
A549 [16] = experiment: Induction of apoptosis in human A549 cells assessed as presence of apoptotic bodies at 2 uM after 24 hrs by Hoechst staining-based fluorescent microscopic analysis; assay type: functional, cell-based; summary of the method: as §2
A549 [17] = experiment: Cell cycle arrest in human A549 cells assessed as accumulation at subG1 phase at 1 uM after by propidium iodide staining-based fluorescence analysis (reference value: 2.74%); assay type: functional

SMILES	Activity (A549 [1]) [%]	Activity (A549 [2]) [%]	IC50 (MCF7) [µM]	Activity (A549 [3]) [%]	IC50 (A549 [4]) [nM]	IC50 (ACHN) [µM]	Activity (A549 [5]) [%]	IC50 (A-375) [µM]	Activity (A549 [6])	fold change (FC) (A549 [7])	IC50 (HT-29) [nM]	Activity (A549 [8])	Activity (A549 [9]) [%]	Activity (A549 [11])	Activity (A549 [12])	Activity (A549 [13])	Activity (A549 [14])	Activity (A549 [15]) [%]	Activity (A549 [16])	Activity (A549 [17]) [%]	further results
COc1cc([C@@H]2c3cc4c(cc3[C@@H](NC(=O)/C=C/c3ccccc3)[C@H]3COC(=O)[C@H]23)OCO4)cc(OC)c1OC	9.5	23.39	19.7	8.64	2700	3.91	67.78	13.4	Active	4	2360	Active	18.65	Active	Active	Active	Active	61.89	Active	3.29	Activity (A549 [10]): 2.62%
COc1cc([C@@H]2c3cc4c(cc3[C@@H](O[C@@H]3O[C@@H]5CO[C@@H](C)O[C@H]5[C@H](O)[C@H]3O)[C@H]3COC(=O)[C@H]23)OCO4)cc(OC)c1O [ETOPOSIDE]	7.23	69.82	0.68		2340	7.61		1.39	Active	6	1810	Active		Active	Active	Active	Active	19.21	Active	2.89	
COc1cc([C@@H]2c3cc4c(cc3[C@@H](NC(=O)/C=C/c3ccc(C(F)(F)F)cc3)[C@H]3COC(=O)[C@H]23)OCO4)cc(OC)c1OC	9.54	45.23	19.2	10.16	2100	2.18	43.39	18	Active	4	370	Active	39.84	Active	Active	Active	Active	38.11	Active	4.51	Activity (A549 [10]): 4.43%
